Source: ChEMBL document CHEMBL2424622, “Development of amino-pyrimidine inhibitors of c-Jun N-terminal kinase (JNK): kinase profiling guided optimization of a 1,2,3-benzotriazole lead” (Bioorg Med Chem Lett, 2013)

Columns and labels:
[1] = target: T1, Serine/threonine-protein kinase Nek1 (Homo sapiens) (UniProt Q96PY6); experiment: Competitive binding affinity to NEK1 (unknown origin) at 10 uM in presence of ATP relative to control
T1 sequence (whole entry): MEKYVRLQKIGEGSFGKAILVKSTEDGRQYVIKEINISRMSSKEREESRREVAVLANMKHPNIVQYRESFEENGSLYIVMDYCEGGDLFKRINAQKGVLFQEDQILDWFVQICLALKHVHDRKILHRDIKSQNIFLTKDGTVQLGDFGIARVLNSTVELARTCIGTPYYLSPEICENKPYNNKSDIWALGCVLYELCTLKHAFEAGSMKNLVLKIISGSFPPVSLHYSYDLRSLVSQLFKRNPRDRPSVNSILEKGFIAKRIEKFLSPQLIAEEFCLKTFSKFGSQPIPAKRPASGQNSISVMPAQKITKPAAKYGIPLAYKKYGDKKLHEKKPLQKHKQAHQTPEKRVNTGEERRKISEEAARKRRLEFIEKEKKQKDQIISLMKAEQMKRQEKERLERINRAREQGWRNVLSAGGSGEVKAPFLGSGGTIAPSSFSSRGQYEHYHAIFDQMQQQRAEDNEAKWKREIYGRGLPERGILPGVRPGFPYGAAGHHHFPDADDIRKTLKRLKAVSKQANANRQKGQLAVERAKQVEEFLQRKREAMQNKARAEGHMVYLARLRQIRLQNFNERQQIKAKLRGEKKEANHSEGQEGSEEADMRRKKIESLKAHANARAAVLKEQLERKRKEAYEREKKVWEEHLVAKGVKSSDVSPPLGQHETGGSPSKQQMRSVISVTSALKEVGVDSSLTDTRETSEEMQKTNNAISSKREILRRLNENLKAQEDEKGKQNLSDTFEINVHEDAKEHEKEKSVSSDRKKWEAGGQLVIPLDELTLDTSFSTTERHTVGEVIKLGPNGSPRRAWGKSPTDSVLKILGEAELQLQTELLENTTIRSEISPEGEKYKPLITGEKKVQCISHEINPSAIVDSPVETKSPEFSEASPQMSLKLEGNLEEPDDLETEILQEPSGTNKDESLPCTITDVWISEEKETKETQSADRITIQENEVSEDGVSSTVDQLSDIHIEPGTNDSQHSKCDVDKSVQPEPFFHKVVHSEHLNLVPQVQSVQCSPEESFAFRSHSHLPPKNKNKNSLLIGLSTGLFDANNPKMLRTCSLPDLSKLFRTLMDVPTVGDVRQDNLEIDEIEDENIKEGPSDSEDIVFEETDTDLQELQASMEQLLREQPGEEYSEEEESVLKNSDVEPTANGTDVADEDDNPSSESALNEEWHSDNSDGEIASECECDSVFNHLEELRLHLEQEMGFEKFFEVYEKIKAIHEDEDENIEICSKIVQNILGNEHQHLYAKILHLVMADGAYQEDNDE

[2] = tested on: Tyrosine-protein kinase ABL1 (Homo sapiens), P00519 [Y253F]; experiment: Competitive binding affinity to ABL1 Y253F mutant (unknown origin) at 10 uM in presence of ATP relative to control
[3] = tested on: eIF-2-alpha kinase GCN2 (Homo sapiens), Q9P2K8 [S808G]; experiment: Competitive binding affinity to GCN2 kinase domain 2 S808G mutant (unknown origin) at 10 uM in presence of ATP relative to control
Chain of eIF-2-alpha kinase GCN2 (Homo sapiens), Q9P2K8 [S808G] (Q9P2K8 whole entry S808G, the tested form may be a part): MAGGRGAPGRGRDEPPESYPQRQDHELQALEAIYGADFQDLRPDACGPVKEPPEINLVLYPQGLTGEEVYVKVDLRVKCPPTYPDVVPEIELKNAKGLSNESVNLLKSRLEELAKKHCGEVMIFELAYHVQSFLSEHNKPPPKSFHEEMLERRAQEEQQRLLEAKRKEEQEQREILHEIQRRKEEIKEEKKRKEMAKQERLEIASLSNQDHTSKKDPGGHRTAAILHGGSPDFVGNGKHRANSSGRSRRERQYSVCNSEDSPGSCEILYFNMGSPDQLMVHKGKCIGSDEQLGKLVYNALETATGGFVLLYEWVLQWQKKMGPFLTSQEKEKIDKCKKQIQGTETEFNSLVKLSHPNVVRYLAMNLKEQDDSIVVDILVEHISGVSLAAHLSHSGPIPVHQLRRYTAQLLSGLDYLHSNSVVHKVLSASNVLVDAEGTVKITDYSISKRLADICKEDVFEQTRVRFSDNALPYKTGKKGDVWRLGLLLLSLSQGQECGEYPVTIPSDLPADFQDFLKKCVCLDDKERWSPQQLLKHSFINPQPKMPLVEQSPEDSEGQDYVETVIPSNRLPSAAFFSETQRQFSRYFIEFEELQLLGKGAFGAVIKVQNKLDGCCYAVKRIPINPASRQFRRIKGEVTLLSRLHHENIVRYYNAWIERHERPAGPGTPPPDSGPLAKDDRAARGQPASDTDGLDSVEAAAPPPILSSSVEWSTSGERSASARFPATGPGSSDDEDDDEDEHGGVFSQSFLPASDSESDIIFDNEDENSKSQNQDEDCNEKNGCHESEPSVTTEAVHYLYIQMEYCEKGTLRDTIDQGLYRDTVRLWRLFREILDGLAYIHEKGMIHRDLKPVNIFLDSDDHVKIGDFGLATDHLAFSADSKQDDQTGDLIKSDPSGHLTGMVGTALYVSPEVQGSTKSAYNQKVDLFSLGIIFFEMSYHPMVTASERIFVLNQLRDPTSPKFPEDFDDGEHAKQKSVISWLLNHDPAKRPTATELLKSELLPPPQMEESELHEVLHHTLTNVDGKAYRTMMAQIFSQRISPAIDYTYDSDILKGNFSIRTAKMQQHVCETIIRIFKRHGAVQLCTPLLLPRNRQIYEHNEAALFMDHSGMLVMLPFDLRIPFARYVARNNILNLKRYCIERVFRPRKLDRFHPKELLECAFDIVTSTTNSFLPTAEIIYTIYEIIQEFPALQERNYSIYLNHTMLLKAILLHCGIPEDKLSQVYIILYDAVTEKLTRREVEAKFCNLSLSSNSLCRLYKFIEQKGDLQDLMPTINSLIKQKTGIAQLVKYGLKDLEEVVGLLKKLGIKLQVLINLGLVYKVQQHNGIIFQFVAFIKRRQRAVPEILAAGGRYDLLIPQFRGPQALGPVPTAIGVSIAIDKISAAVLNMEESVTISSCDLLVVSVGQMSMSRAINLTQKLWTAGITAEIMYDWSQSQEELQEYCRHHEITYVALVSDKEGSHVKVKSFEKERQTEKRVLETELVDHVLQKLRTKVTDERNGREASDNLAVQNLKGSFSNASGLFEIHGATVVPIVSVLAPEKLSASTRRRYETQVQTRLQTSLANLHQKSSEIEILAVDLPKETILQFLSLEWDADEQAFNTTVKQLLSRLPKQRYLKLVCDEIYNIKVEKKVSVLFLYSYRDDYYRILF
Summary of the method: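 In vitro ATP-site competition binding format, run as one member of a diverse 128-kinase profiling panel. Each compound was tested at a single concentration across the whole panel.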

[4] = target: T2, Atypical kinase COQ8B, mitochondrial (Homo sapiens) (UniProt Q96D53); experiment: Competitive binding affinity to ADCK4 (unknown origin) at 10 uM in presence of ATP relative to control
T2 sequence (whole entry): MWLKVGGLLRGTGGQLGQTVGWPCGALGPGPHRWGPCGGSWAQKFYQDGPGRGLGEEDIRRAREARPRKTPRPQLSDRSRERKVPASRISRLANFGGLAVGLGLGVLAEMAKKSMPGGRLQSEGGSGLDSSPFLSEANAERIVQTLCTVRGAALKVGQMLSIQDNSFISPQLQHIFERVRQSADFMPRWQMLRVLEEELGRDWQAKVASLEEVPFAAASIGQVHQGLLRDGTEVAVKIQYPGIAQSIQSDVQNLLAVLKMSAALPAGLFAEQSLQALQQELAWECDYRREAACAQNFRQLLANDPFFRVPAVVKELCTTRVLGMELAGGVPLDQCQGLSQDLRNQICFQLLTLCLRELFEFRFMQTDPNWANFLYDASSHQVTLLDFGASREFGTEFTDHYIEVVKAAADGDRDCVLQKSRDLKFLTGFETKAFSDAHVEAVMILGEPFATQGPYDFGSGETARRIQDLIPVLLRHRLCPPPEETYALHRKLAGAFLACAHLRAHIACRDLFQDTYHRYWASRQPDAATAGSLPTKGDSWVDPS

[5] = target: TGF-beta receptor type-2 (Homo sapiens) (UniProt P37173); experiment: Competitive binding affinity to TGFBR2 (unknown origin) at 10 uM in presence of ATP relative to control
Chain of TGF-beta receptor type-2 (Homo sapiens) (P37173 whole entry): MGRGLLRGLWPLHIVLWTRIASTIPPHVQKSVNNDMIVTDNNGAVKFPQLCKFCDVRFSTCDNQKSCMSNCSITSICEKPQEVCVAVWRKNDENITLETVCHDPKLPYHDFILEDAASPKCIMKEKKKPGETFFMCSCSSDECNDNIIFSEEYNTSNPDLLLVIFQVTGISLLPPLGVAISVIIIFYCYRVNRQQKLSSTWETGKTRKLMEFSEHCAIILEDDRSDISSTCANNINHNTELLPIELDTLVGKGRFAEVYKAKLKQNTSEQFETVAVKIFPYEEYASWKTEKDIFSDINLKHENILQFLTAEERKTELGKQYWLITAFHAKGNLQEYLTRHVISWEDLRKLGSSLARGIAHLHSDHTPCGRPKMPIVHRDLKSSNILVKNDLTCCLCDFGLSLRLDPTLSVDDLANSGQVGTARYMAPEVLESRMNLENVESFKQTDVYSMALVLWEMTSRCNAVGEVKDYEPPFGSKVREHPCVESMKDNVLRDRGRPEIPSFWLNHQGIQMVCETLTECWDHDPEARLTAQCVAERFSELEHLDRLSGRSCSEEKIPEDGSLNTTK

[6] = target: T3, Dual specificity mitogen-activated protein kinase kinase 3 (Homo sapiens) (UniProt P46734); experiment: Competitive binding affinity to MEK3 (unknown origin) at 10 uM in presence of ATP relative to control
T3 sequence (whole entry): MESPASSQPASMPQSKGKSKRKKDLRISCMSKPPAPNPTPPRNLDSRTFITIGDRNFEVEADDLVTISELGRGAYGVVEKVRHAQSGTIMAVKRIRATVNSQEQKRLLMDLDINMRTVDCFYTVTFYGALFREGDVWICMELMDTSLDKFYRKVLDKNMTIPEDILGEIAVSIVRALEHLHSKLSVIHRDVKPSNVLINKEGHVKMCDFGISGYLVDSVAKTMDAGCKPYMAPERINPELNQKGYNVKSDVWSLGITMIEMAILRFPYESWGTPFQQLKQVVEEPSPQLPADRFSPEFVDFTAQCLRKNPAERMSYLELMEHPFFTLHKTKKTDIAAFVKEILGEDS

[7] = target: T4, Phosphatidylinositol 5-phosphate 4-kinase type-2 beta (Homo sapiens) (UniProt P78356); experiment: Competitive binding affinity to PIP5K2B (unknown origin) at 10 uM in presence of ATP relative to control
T4 sequence (whole entry): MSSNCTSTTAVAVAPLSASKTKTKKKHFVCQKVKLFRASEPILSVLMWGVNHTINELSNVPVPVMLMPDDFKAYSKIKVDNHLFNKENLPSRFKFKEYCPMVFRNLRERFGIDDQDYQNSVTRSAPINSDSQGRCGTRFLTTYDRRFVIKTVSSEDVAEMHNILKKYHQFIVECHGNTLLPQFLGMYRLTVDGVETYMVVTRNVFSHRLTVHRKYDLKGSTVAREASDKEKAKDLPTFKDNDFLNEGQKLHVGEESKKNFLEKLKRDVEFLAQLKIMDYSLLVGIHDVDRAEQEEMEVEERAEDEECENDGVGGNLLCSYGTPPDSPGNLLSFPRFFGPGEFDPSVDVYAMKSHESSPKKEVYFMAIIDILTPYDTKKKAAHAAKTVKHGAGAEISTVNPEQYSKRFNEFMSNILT

inhibition [1] [%] | inhibition [2] [%] | inhibition [3] [%] | inhibition [4] [%] | inhibition [5] [%] | inhibition [6] [%] | inhibition [7] [%] | Compound
> 85 |  | > 85 | > 85 |  |  |  | CS(=O)(=O)CCCOc1cccc2c1ccn2-c1ccnc(N[C@H]2CC[C@H](C(=O)N3CCC(O)CC3)CC2)n1
 | < 50 | 100 | 74 |  |  |  | O[C@H]1CC[C@H](Nc2nccc(-c3n[nH]c4ccccc34)n2)CC1
84 | < 50 | 83 | 76 | < 50 | 93 | < 50 | O[C@H]1CC[C@H](Nc2nccc(-n3ccc4ccccc43)n2)CC1

The remaining lines, values behind:

Compound | inhibition [1] [%] | inhibition [2] [%] | inhibition [3] [%] | inhibition [4] [%] | inhibition [5] [%] | inhibition [6] [%] | inhibition [7] [%]
O[C@H]1CC[C@H](Nc2nccc(-n3nnc4ccccc43)n2)CC1 | 98 | 66 | 99 | 70 | 96 | 97 | 74
O[C@H]1CC[C@H](Nc2nccc(-n3ncc4ccccc43)n2)CC1 | 96 | < 50 | 100 | 79 | < 50 | 95 | 92
